Reference: ChEMBL document CHEMBL1649284 (Antimicrob Agents Chemother, 2009)
Numbered stars: 1 amine (or outer) side, 2 acyl side, 3 side chain; on linkers, the order of the positions; unused ones are H or OH. Bridge positions count the residues as written; N and C are the ends. Square brackets hold non-standard residues; d marks the D form. Peptide text beside a SMILES is read from it. * marks the point of attachment. pTerphenylCO(4''-OnC5H11) = CCCCCOc1ccc(-c2ccc(-c3ccc(C(=O)*)cc3)cc2)cc1; Orn(4R-OH,5R-OH) = O=C([C@H](C[C@@H](O)[C@@H](O)N[*:3])N[*:1])[*:2]; hTyr(3S-OH,4S-OH) = N[C@H](C(=O)O)[C@H](O)[C@@H](O)c1ccc(O)cc1; Pro(3S-OH,4S-Me) = C[C@H]1CN[C@H](C(=O)O)[C@H]1O; Hyp = O=C(O)[C@@H]1C[C@@H](O)CN1

Columns and labels:
[1] = Cmax in healthy human at 6 mg/kg, iv for every 12 hrs on day 1 as 120 mins infusions followed by maintenance dose of 4 mg/kg every 12 hrs on day 2 and single 4 mg/kg dose on day 3 as 100 mins infusions; format: ADME, organism-based; design: dose 6 mg/kg, route intravenous; conditions: in vivo
How it was run: (§1)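 Dose by actual body weight, rounded to nearest mg. Duplicate plasma samples at 0 h, 100 min, and 2, 4, 8, 12, 24 h after the day-3 dose start. HPLC-MS/MS (range 10.0–5,000 ng/ml). Noncompartmental analysis per participant; AUC0-τ by linear-log trapezoidal rule, τ = 12 h.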

[2] = Tmax in healthy human at 6 mg/kg, iv for every 12 hrs on day 1 as 120 mins infusions followed by maintenance dose of 4 mg/kg every 12 hrs on day 2 and single 4 mg/kg dose on day 3 as 100 mins infusions; format: ADME, organism-based; conditions: in vivo; how it was run: as §1
[3] = AUC (0 to t) in healthy human at 6 mg/kg, iv for every 12 hrs on day 1 as 120 mins infusions followed by maintenance dose of 4 mg/kg every 12 hrs on day 2 and single 4 mg/kg dose on day 3 as 100 mins infusions; format: ADME, organism-based; conditions: plasma; how it was run: as §1
[4] = Volume of distribution at steady state in healthy human at 6 mg/kg, iv for every 12 hrs on day 1 as 120 mins infusions followed by maintenance dose of 4 mg/kg every 12 hrs on day 2 and single 4 mg/kg dose on day 3 as 100 mins infusions; format: ADME, organism-based; conditions: in vivo, read-out: Vdss; how it was run: as §1
[5] = Elimination half life in healthy human at 6 mg/kg, iv for every 12 hrs on day 1 as 120 mins infusions followed by maintenance dose of 4 mg/kg every 12 hrs on day 2 and single 4 mg/kg dose on day 3 as 100 mins infusions; format: ADME, organism-based; conditions: in vivo, read-out: beta t1/2 (converted)
[6] = Drug level healthy human plasma at 6 mg/kg, iv for every 12 hrs on day 1 as 120 mins infusions followed by maintenance dose of 4 mg/kg every 12 hrs on day 2 and single 4 mg/kg dose on day 3 as 100 mins infusions after 4 hrs of last dose; format: ADME, organism-based; conditions: read-out: Drug uptake
[7] = Drug level healthy human plasma at 6 mg/kg, iv for every 12 hrs on day 1 as 120 mins infusions followed by maintenance dose of 4 mg/kg every 12 hrs on day 2 and single 4 mg/kg dose on day 3 as 100 mins infusions after 8 hrs of last dose; format: ADME, organism-based; conditions: read-out: Drug uptake
[8] = Drug level healthy human plasma at 6 mg/kg, iv for every 12 hrs on day 1 as 120 mins infusions followed by maintenance dose of 4 mg/kg every 12 hrs on day 2 and single 4 mg/kg dose on day 3 as 100 mins infusions after 12 hrs of last dose; format: ADME, organism-based; conditions: read-out: Drug uptake
[9] = Drug level in healthy human epithelial lining fluid at 6 mg/kg, iv for every 12 hrs on day 1 as 120 mins infusions followed by maintenance dose of 4 mg/kg every 12 hrs on day 2 and single 4 mg/kg dose on day 3 as 100 mins infusions after 4 hrs of last dose; format: ADME, organism-based; conditions: read-out: Drug uptake
How it was run: (§2)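 Single bronchoscopy with BAL in healthy adults (5 per time point) after the third co-dose, following 6 h fasting. Supernatant (400 × g, 4°C, 10 min) mixed 1:1 with methanol. Both drugs measured by HPLC-MS/MS with saline surrogate-matrix calibrators. ELF volume estimated by urea dilution, with urea in BAL and simultaneous serum measured colorimetrically. Total drug reported.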

[10] = Drug level in healthy human epithelial lining fluid at 6 mg/kg, iv for every 12 hrs on day 1 as 120 mins infusions followed by maintenance dose of 4 mg/kg every 12 hrs on day 2 and single 4 mg/kg dose on day 3 as 100 mins infusions after 8 hrs of last dose; format: ADME, organism-based; conditions: read-out: Drug uptake; how it was run: as §2
[11] = Drug level in healthy human epithelial lining fluid at 6 mg/kg, iv for every 12 hrs on day 1 as 120 mins infusions followed by maintenance dose of 4 mg/kg every 12 hrs on day 2 and single 4 mg/kg dose on day 3 as 100 mins infusions after 12 hrs of last dose; format: ADME, organism-based; conditions: read-out: Drug uptake; how it was run: as §2
[12] = Drug level in healthy human alveolar macrophage at 6 mg/kg, iv for every 12 hrs on day 1 as 120 mins infusions followed by maintenance dose of 4 mg/kg every 12 hrs on day 2 and single 4 mg/kg dose on day 3 as 100 mins infusions after 4 hrs of last dose; format: ADME, organism-based; conditions: alveolar macrophages, read-out: Drug uptake
How it was run: (§3)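 Single bronchoscopy with BAL in healthy adults (5 per time point) after the third co-dose, following 6 h fasting and lidocaine anaesthesia. BAL centrifuged at 400 × g, 4°C, 10 min. Cell pellet lysed in 0.9% NaCl/methanol (1:1). Both drugs measured by HPLC-MS/MS against saline surrogate-matrix standards. AM concentration calculated from manual cell counts and a mean AM volume of 2.42 μl/10^6 cells. Total drug reported.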

[13] = Drug level in healthy human alveolar macrophage at 6 mg/kg, iv for every 12 hrs on day 1 as 120 mins infusions followed by maintenance dose of 4 mg/kg every 12 hrs on day 2 and single 4 mg/kg dose on day 3 as 100 mins infusions after 8 hrs of last dose; format: ADME, organism-based; conditions: alveolar macrophages, read-out: Drug uptake; how it was run: as §3
[14] = Drug level in healthy human alveolar macrophage at 6 mg/kg, iv for every 12 hrs on day 1 as 120 mins infusions followed by maintenance dose of 4 mg/kg every 12 hrs on day 2 and single 4 mg/kg dose on day 3 as 100 mins infusions after 12 hrs of last dose; format: ADME, organism-based; conditions: alveolar macrophages, read-out: Drug uptake; how it was run: as §3
[15] = Cmax in healthy human at 200 mg, iv on day 1 as 200 mins infusion followed by maintenance dose of 100 mg every 24 hrs on days 2 and 3 as 100 mins infusions; format: ADME, organism-based; design: dose 200 mg, route intravenous; conditions: in vivo
How it was run: (§4)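 Duplicate blood draws at 0 h, 100 min (end of infusion), and 2, 4, 8, 12, 24 h after the day-3 dose start. Plasma measured by HPLC-MS/MS (range 50.0–20,000 ng/ml). Noncompartmental analysis, per participant; AUC0-τ by linear-log trapezoidal rule, τ = 24 h.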

[16] = Tmax in healthy human at 200 mg, iv on day 1 as 200 mins infusion followed by maintenance dose of 100 mg every 24 hrs on days 2 and 3 as 100 mins infusions; format: ADME, organism-based; conditions: in vivo; how it was run: as §4
Homo sapiens [17] = experiment: AUC (0 to t) in healthy human at 200 mg, iv on day 1 as 200 mins infusion followed by maintenance dose of 100 mg every 24 hrs on days 2 and 3 as 100 mins infusions; format: ADME, organism-based, Plasma; conditions: in vivo; how it was run: as §4
[18] = Volume of distribution at steady state in healthy human at 200 mg, iv on day 1 as 200 mins infusion followed by maintenance dose of 100 mg every 24 hrs on days 2 and 3 as 100 mins infusions; format: ADME, organism-based; conditions: in vivo, read-out: Vdss; how it was run: as §4
Homo sapiens [19] = experiment: Total body clearance in healthy human at 200 mg, iv on day 1 as 200 mins infusion followed by maintenance dose of 100 mg every 24 hrs on days 2 and 3 as 100 mins infusions; format: ADME, organism-based; conditions: in vivo; how it was run: as §4
[20] = Elimination half life in healthy human at 200 mg, iv on day 1 as 200 mins infusion followed by maintenance dose of 100 mg every 24 hrs on days 2 and 3 as 100 mins infusions; format: ADME, organism-based; conditions: in vivo, read-out: beta t1/2 (converted)
[21] = Drug level healthy human plasma at 200 mg, iv on day 1 as 200 mins infusion followed by maintenance dose of 100 mg every 24 hrs on days 2 and 3 as 100 mins infusions after 4 hrs of last dose; format: ADME, organism-based; conditions: read-out: Drug uptake
[22] = Drug level healthy human plasma at 200 mg, iv on day 1 as 200 mins infusion followed by maintenance dose of 100 mg every 24 hrs on days 2 and 3 as 100 mins infusions after 8 hrs of last dose; format: ADME, organism-based; conditions: read-out: Drug uptake
[23] = Drug level healthy human plasma at 200 mg, iv on day 1 as 200 mins infusion followed by maintenance dose of 100 mg every 24 hrs on days 2 and 3 as 100 mins infusions after 12 hrs of last dose; format: ADME, organism-based; conditions: read-out: Drug uptake
[24] = Drug level healthy human plasma at 200 mg, iv on day 1 as 200 mins infusion followed by maintenance dose of 100 mg every 24 hrs on days 2 and 3 as 100 mins infusions after 24 hrs of last dose; format: ADME, organism-based; conditions: read-out: Drug uptake
[25] = Drug level healthy human epithelial lining fluid at 200 mg, iv on day 1 as 200 mins infusion followed by maintenance dose of 100 mg every 24 hrs on days 2 and 3 as 100 mins infusions after 4 hrs of last dose; format: ADME, organism-based; conditions: read-out: Drug uptake; how it was run: as §2
[26] = Drug level healthy human epithelial lining fluid at 200 mg, iv on day 1 as 200 mins infusion followed by maintenance dose of 100 mg every 24 hrs on days 2 and 3 as 100 mins infusions after 8 hrs of last dose; format: ADME, organism-based; conditions: read-out: Drug uptake; how it was run: as §2
[27] = Drug level healthy human epithelial lining fluid at 200 mg, iv on day 1 as 200 mins infusion followed by maintenance dose of 100 mg every 24 hrs on days 2 and 3 as 100 mins infusions after 12 hrs of last dose; format: ADME, organism-based; conditions: read-out: Drug uptake; how it was run: as §2
[28] = Drug level healthy human epithelial lining fluid at 200 mg, iv on day 1 as 200 mins infusion followed by maintenance dose of 100 mg every 24 hrs on days 2 and 3 as 100 mins infusions after 24 hrs of last dose; format: ADME, organism-based; conditions: read-out: Drug uptake; how it was run: as §2
[29] = Drug level healthy human alveolar macrophage at 200 mg, iv on day 1 as 200 mins infusion followed by maintenance dose of 100 mg every 24 hrs on days 2 and 3 as 100 mins infusions after 4 hrs of last dose; format: ADME, organism-based; conditions: alveolar macrophages, read-out: Drug uptake; how it was run: as §3
[30] = Drug level healthy human alveolar macrophage at 200 mg, iv on day 1 as 200 mins infusion followed by maintenance dose of 100 mg every 24 hrs on days 2 and 3 as 100 mins infusions after 8 hrs of last dose; format: ADME, organism-based; conditions: alveolar macrophages, read-out: Drug uptake; how it was run: as §3
[31] = Drug level healthy human alveolar macrophage at 200 mg, iv on day 1 as 200 mins infusion followed by maintenance dose of 100 mg every 24 hrs on days 2 and 3 as 100 mins infusions after 12 hrs of last dose; format: ADME, organism-based; conditions: alveolar macrophages, read-out: Drug uptake; how it was run: as §3
[32] = Drug level healthy human alveolar macrophage at 200 mg, iv on day 1 as 200 mins infusion followed by maintenance dose of 100 mg every 24 hrs on days 2 and 3 as 100 mins infusions after 24 hrs of last dose; format: ADME, organism-based; conditions: alveolar macrophages, read-out: Drug uptake; how it was run: as §3

## C[C@@H](c1ncncc1F)[C@](O)(Cn1cncn1)c1ccc(F)cc1F [VORICONAZOLE]
[1]
  Cmax: 5300 ng/mL
[2]
  Tmax: 1.8 h
[3]
  AUC(0-t): 39500 ng·h/mL
[4]
  Vd: 110 L
[5]
  half-life: 6.9 h
[6]
  concentration at 4 h: 5300 ng/mL
[7]
  concentration at 8 h: 1700 ng/mL
[8]
  concentration at 12 h: 2200 ng/mL
[9]
  concentration at 4 h: 48300 ng/mL
[10]
  concentration at 8 h: 10100 ng/mL
[11]
  concentration at 12 h: 17200 ng/mL
[12]
  concentration at 4 h: 20600 ng/mL
[13]
  concentration at 8 h: 10300 ng/mL
[14]
  concentration at 12 h: 14400 ng/mL

## CCCCCOc1ccc(-c2ccc(-c3ccc(C(=O)N[C@H]4C[C@@H](O)[C@@H](O)NC(=O)[C@@H]5[C@@H](O)[C@@H](C)CN5C(=O)[C@H]([C@@H](C)O)NC(=O)[C@H]([C@H](O)[C@@H](O)c5ccc(O)cc5)NC(=O)[C@@H]5C[C@@H](O)CN5C(=O)[C@H]([C@@H](C)O)NC4=O)cc3)cc2)cc1 [ANIDULAFUNGIN] ({pTerphenylCO(4''-OnC5H11)}-[Orn(4R-OH,5R-OH)]T[Hyp][hTyr(3S-OH,4S-OH)]T[Pro(3S-OH,4S-Me)]; lactam 1-C)
[15]
  Cmax: 6600 ng/mL
[16]
  Tmax: 1.9 h
Homo sapiens [17]
  AUC: 101000 ng·h/mL
[18]
  Vd: 30.8 L
Homo sapiens [19]
  clearance: 17.1 mL/min
[20]
  half-life: 20.8 h
[21]
  concentration at 4 h: 6000 ng/mL
[22]
  concentration at 8 h: 5100 ng/mL
[23]
  concentration at 12 h: 4400 ng/mL
[24]
  concentration at 24 h: 3000 ng/mL
[25]
  concentration at 4 h: 900 ng/mL
[26]
  concentration at 8 h: 800 ng/mL
[27]
  concentration at 12 h: 800 ng/mL
[28]
  concentration at 24 h: 1100 ng/mL
[29]
  concentration at 4 h: 44600 ng/mL
[30]
  concentration at 8 h: 37900 ng/mL
[31]
  concentration at 12 h: 42700 ng/mL
[32]
  concentration at 24 h: 103000 ng/mL
